This is an account of results in ChEMBL document CHEMBL2040798, “One-pot synthesis of novel isoindoline-1,3-dione derivatives bearing 1,2,4-triazole moiety and their preliminary biological evaluation” (Eur J Med Chem, 2012).

SMILES strings stand for the structures.

A short description of assay [1]: Cytotoxicity against human PC3M cells after 48 hrs by MTT assay. The format is functional, cell-based. To be noted: PC-3M. The essentials:
(§1)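 MTT assay. Cells kept in DMEM with 10% FBS. HepG2 seeded at 1 × 10^4 cells/well; A549, PC-3M and MKN45 at 1.6 × 10^4 cells/well. Attachment 24 h at 37 °C. Compounds diluted in medium from 10 mM DMSO stocks; 0.1% DMSO served as negative control. Exposure 48 h at 37 °C, then MTT for 3 h. Formazan dissolved in DMSO and read at 570 nm. IC50 from a concentration series; mean of three independent experiments.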
In general terms: Tetrazolium dyes change colour on reduction, which living cells bring about.

In a further assay the test system is A549. Kind of assay: Cytotoxicity against human A549 cells after 48 hrs by MTT assay. The format is functional, cell-based. To be noted: A549, 48 h. The essentials:
as §1

A further assay relates to Pyricularia grisea. Kind of assay: Growth inhibition of Phyricularia oryzae Cav. at 150 mg/mL after 48 hrs by mycelium growth rate method. The format is functional. On the set-up: dose or concentration left out as unconfirmed. To be noted: read-out: GI.
In another assay the test system is HepG2. The assay is described as follows: Cytotoxicity against human HepG2 cells after 48 hrs by MTT assay. The format is functional, cell-based. To be noted: HepG2, 48 h. A digest of the protocol:
as §1

The subject of another assay is MKN-45. Kind of assay: Cytotoxicity against human MKN45 cells after 48 hrs by MTT assay. The format is functional, cell-based. To be noted: MKN-45, 48 h. A digest of the protocol:
as §1

By IC50 is commonly meant the concentration at which inhibition is half-maximal. In the case of `COc1cc(-c2nnc(SC)n2N2C(=O)c3ccccc3C2=O)cc(OC)c1OC`, the IC50 (in assay [1]; in the assay on A549; in the assay with HepG2; with MKN-45) was over 200 µM in each case. The inhibition of growth in the assay with Pyricularia grisea is at least 50%.
For the molecule `CCc1nnc(SCC(=O)c2ccccc2)n1N1C(=O)c2ccccc2C1=O`, the IC50 (in assay [1]; in the assay with A549; in the assay with HepG2; with MKN-45) was over 200 µM each time. Further, the inhibition of growth with Pyricularia grisea was under 50%.
For the molecule `CCCc1nnc(SC)n1N1C(=O)c2ccccc2C1=O`, the IC50 (in assay [1]; with A549; in the assay with HepG2; in the assay with MKN-45) was over 200 µM throughout. Also, the inhibition of growth with Pyricularia grisea was under 50%.
As for `C#CCSc1nnc(-c2cc(OC)c(OC)c(OC)c2)n1N1C(=O)c2ccccc2C1=O`, the IC50 (in assay [1]; with A549; in the assay on HepG2; with MKN-45) was over 200 µM in each case. The inhibition of growth in the assay on Pyricularia grisea is under 50%.
On to `CCOC(=O)CSc1nnc(-c2cc(OC)c(OC)c(OC)c2)n1N1C(=O)c2ccccc2C1=O`, for which the IC50 (in assay [1]; with A549; in the assay on HepG2; in the assay with MKN-45) was over 200 µM in each case. In addition, in the assay with Pyricularia grisea, the inhibition of growth is under 50%.
For `CCc1nnc(SCC(=O)c2ccc(C)cc2)n1N1C(=O)c2ccccc2C1=O`, the IC50 (in assay [1]; in the assay on A549; in the assay on HepG2; in the assay with MKN-45) was over 200 µM in each case. Further, the inhibition of growth with Pyricularia grisea is under 50%.
In the case of `COc1cc(-c2nnc(SCc3ccccc3Cl)n2N2C(=O)c3ccccc3C2=O)cc(OC)c1OC`, the IC50 (in assay [1]; with A549; with HepG2; in the assay with MKN-45) was over 200 µM in each case. For the same molecule, the inhibition of growth in the assay with Pyricularia grisea is under 50%.
Turning to `CCOC(=O)CSc1nnc(CC)n1N1C(=O)c2ccccc2C1=O`, the IC50 (in assay [1]; in the assay with A549; with HepG2; with MKN-45) was over 200 µM each time. Further, the inhibition of growth in the assay on Pyricularia grisea was at least 50%.
Consider `COc1cc(-c2nnc(SCC(=O)c3ccccc3C)n2N2C(=O)c3ccccc3C2=O)cc(OC)c1OC`, for which the IC50 is over 200 µM in assay [1], 144 µM in the assay with A549, over 200 µM in the assay on HepG2 and over 200 µM with MKN-45. The inhibition of growth with Pyricularia grisea is under 50%.
For the molecule `Cc1ccc(C(=O)CSc2nnc(C)n2N2C(=O)c3ccccc3C2=O)cc1`, the IC50 (in assay [1]; in the assay on A549; in the assay with HepG2; with MKN-45) was over 200 µM in each case. For the same molecule, the inhibition of growth with Pyricularia grisea is at least 50%.
On to `CCOC(=O)CSc1nnc(C)n1N1C(=O)c2ccccc2C1=O`, for which the IC50 (in assay [1]; in the assay on A549; in the assay on HepG2; in the assay with MKN-45) was over 200 µM throughout. Besides, the inhibition of growth with Pyricularia grisea is under 50%.
Take `CCc1nnc(SC)n1N1C(=O)c2ccccc2C1=O`: the IC50 (in assay [1]; in the assay on A549; in the assay on HepG2; in the assay on MKN-45) was over 200 µM throughout. In addition, the inhibition of growth in the assay with Pyricularia grisea is under 50%.
For `C=CCSc1nnc(-c2cc(OC)c(OC)c(OC)c2)n1N1C(=O)c2ccccc2C1=O`, the IC50 (in assay [1]; in the assay on A549; with HepG2; in the assay on MKN-45) was over 200 µM each time. Moreover, the inhibition of growth in the assay with Pyricularia grisea is at least 60%.
Turning to `COc1cc(-c2nnc(SCC(=O)c3ccc(Cl)cc3)n2N2C(=O)c3ccccc3C2=O)cc(OC)c1OC`, the IC50 in assay [1] amounted to 20.7 µM; with A549, 9.03 µM; in the assay with HepG2 it was 22 µM; in the assay on MKN-45, 26.6 µM. Also, the inhibition of growth in the assay on Pyricularia grisea is under 50%.
On to `O=c1[nH]cc(F)c(=O)[nH]1` [FLUOROURACIL], for which the IC50 in assay [1] was 22.6 µM; in the assay with MKN-45, 41.7 µM.
Take `C=CCSc1nnc(CCC)n1N1C(=O)c2ccccc2C1=O`: the IC50 (in assay [1]; in the assay with A549; in the assay on HepG2; in the assay on MKN-45) was over 200 µM throughout. Besides, in the assay with Pyricularia grisea, the inhibition of growth is under 50%.
For `CCCc1nnc(SCc2ccccc2Cl)n1N1C(=O)c2ccccc2C1=O`, the IC50 (in assay [1]; in the assay with A549; in the assay on HepG2; in the assay on MKN-45) was over 200 µM in each case. Further, the inhibition of growth with Pyricularia grisea is under 50%.
Turning to `C=CCSc1nnc(CC)n1N1C(=O)c2ccccc2C1=O`, the IC50 (in assay [1]; with A549; in the assay with HepG2; in the assay on MKN-45) was over 200 µM each time. For the same molecule, the inhibition of growth in the assay with Pyricularia grisea is under 50%.
In the case of `CCCc1nnc(SCC(=O)c2ccc(Cl)cc2)n1N1C(=O)c2ccccc2C1=O`, the IC50 (in assay [1]; in the assay with A549; in the assay with HepG2; in the assay on MKN-45) was over 200 µM in each case. Moreover, the inhibition of growth in the assay with Pyricularia grisea was under 50%.
In the case of `COc1cc(-c2nnc(SCC(=O)c3ccc(F)cc3)n2N2C(=O)c3ccccc3C2=O)cc(OC)c1OC`, the IC50 was over 200 µM in assay [1], over 200 µM in the assay with A549, over 200 µM in the assay on HepG2 and 126 µM in the assay on MKN-45. Also, the inhibition of growth in the assay with Pyricularia grisea was under 50%.
On to `CC(C)(C)C(=O)C(Oc1ccc(Cl)cc1)n1cncn1` (stereo not drawn) [TRIADIMEFON], for which, in the assay on Pyricularia grisea, the inhibition of growth was at least 80%.
`CCCc1nnc(SCc2ccccc2)n1N1C(=O)c2ccccc2C1=O`: the IC50 (in assay [1]; in the assay on A549; in the assay on HepG2; in the assay on MKN-45) was over 200 µM in each case. Moreover, the inhibition of growth with Pyricularia grisea is under 50%.
Take `C#CCSc1nnc(CCC)n1N1C(=O)c2ccccc2C1=O`: the IC50 (in assay [1]; in the assay on A549; with HepG2; in the assay with MKN-45) was over 200 µM in each case. Besides, the inhibition of growth with Pyricularia grisea was under 50%.
As to `COc1cc(-c2nnc(SCc3ccccc3)n2N2C(=O)c3ccccc3C2=O)cc(OC)c1OC`, the IC50 (in assay [1]; with A549; in the assay on HepG2; in the assay on MKN-45) was over 200 µM each time. In addition, in the assay with Pyricularia grisea, the inhibition of growth is under 50%.
For the molecule `C#CCSc1nnc(CC)n1N1C(=O)c2ccccc2C1=O`, the IC50 (in assay [1]; in the assay on A549; in the assay on HepG2; in the assay with MKN-45) was over 200 µM in each case. Moreover, the inhibition of growth with Pyricularia grisea is at least 60%.
`COc1cc(-c2nnc(SCC(=O)c3ccc(Br)cc3)n2N2C(=O)c3ccccc3C2=O)cc(OC)c1OC`: the IC50 in assay [1] was 22.6 µM; in the assay with A549, 16.1 µM; with HepG2, 27.7 µM; in the assay with MKN-45 it was 22.3 µM. Moreover, the inhibition of growth with Pyricularia grisea is at least 60%.
On the same counts, the results for `Cc1nnc(SCC(=O)c2ccc(Cl)cc2)n1N1C(=O)c2ccccc2C1=O` are over 200 µM, over 200 µM, over 200 µM, over 200 µM and at least 60%.
Regarding `Cc1nnc(SCC(=O)c2ccccc2)n1N1C(=O)c2ccccc2C1=O`, the IC50 (in assay [1]; in the assay with A549; with HepG2; with MKN-45) was over 200 µM in each case. In addition, the inhibition of growth in the assay on Pyricularia grisea was under 50%.
Take `Cc1nnc(SCc2ccccc2)n1N1C(=O)c2ccccc2C1=O`: the half-maximal inhibitory concentration (IC50) (in assay [1]; in the assay with A549; in the assay with HepG2; with MKN-45) was over 200 µM in each case. The inhibition of growth in the assay with Pyricularia grisea was under 50%.
For the molecule `CSc1nnc(C)n1N1C(=O)c2ccccc2C1=O`, the IC50 (in assay [1]; in the assay on A549; with HepG2; with MKN-45) was over 200 µM each time. In the assay on Pyricularia grisea, the inhibition of growth was under 50%.
As to `CCCc1nnc(SCC(=O)c2ccccc2)n1N1C(=O)c2ccccc2C1=O`, the IC50 (in assay [1]; in the assay with A549; with HepG2; with MKN-45) was over 200 µM throughout. Besides, in the assay with Pyricularia grisea, the inhibition of growth was under 50%.
On to `COc1cc(-c2nnc(SCC(=O)c3ccccc3)n2N2C(=O)c3ccccc3C2=O)cc(OC)c1OC`, for which the IC50 in assay [1] was over 200 µM; with A549, over 200 µM; with HepG2, 171 µM; in the assay with MKN-45, over 200 µM. The inhibition of growth in the assay on Pyricularia grisea was at least 60%.
For `Cc1nnc(SCc2ccccc2Cl)n1N1C(=O)c2ccccc2C1=O`, the IC50 (in assay [1]; in the assay with A549; in the assay on HepG2; in the assay with MKN-45) was over 200 µM in each case. Further, the inhibition of growth in the assay on Pyricularia grisea was at least 60%.
In the case of `CCc1nnc(SCc2ccccc2)n1N1C(=O)c2ccccc2C1=O`, the IC50 (in assay [1]; in the assay on A549; in the assay with HepG2; with MKN-45) was over 200 µM each time. For the same molecule, the inhibition of growth with Pyricularia grisea was at least 50%.
With `COc1cc(-c2nnc(SCC(=O)c3ccc(F)c(F)c3)n2N2C(=O)c3ccccc3C2=O)cc(OC)c1OC`, the IC50 in assay [1] was 163 µM; in the assay on A549 it was over 200 µM; in the assay with HepG2 it was over 200 µM; in the assay on MKN-45, over 200 µM. The inhibition of growth with Pyricularia grisea was under 50%.
On to `CCc1nnc(SCC(=O)c2ccc(Cl)cc2)n1N1C(=O)c2ccccc2C1=O`, for which the IC50 (in assay [1]; in the assay on A549; in the assay on HepG2; in the assay on MKN-45) was over 200 µM in each case. Also, in the assay on Pyricularia grisea, the inhibition of growth is under 50%.
Turning to `C#CCSc1nnc(C)n1N1C(=O)c2ccccc2C1=O`, the IC50 (in assay [1]; in the assay on A549; in the assay on HepG2; in the assay on MKN-45) was over 200 µM in each case. Besides, the inhibition of growth in the assay on Pyricularia grisea was at least 60%.
